Columns and labels:
Format in all cases: functional
[1] = Cytotoxicity against human UACC257 cells
Method in brief: (§1)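 Cell line run as part of the 60-cell-line screening panel; growth inhibition was reported as a GI50 for each line.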

BT-549 = experiment: Cytotoxicity against human BT549 cells
Method in brief: (§2)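 Tested in a 60-cell-line human tumor panel screen; the read-out is growth inhibition, reported as GI50 for each cell line.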

SK-MEL-5 = experiment: Cytotoxicity against human SK-MEL-5 cells; method in brief: as §2
HCC 2998 = experiment: Cytotoxicity against human HCC2998 cells; method in brief: as §2
IGROV-1 = experiment: Cytotoxicity against human IGROV1 cells; method in brief: as §2
HT-29 = experiment: Cytotoxicity against human HT-29 cells; method in brief: as §2
SNB-75 = experiment: Cytotoxicity against human SNB75 cells; method in brief: as §1
SR = experiment: Cytotoxicity against human SR cells; method in brief: as §1
TK-10 = experiment: Cytotoxicity against human TK10 cells; method in brief: as §1
PC-3 = experiment: Cytotoxicity against human PC3 cells; method in brief: as §2
[2] = Cytotoxicity against human OVCAR3 cells; method in brief: as §2
M14 = experiment: Cytotoxicity against human M14 cells; method in brief: as §2
MOLT-4 = experiment: Cytotoxicity against human MOLT4 cells; method in brief: as §2
786-0 = experiment: Cytotoxicity against human 786-0 cells; method in brief: as §2
HCT-116 = experiment: Cytotoxicity against human HCT116 cells; method in brief: as §2
[3] = Cytotoxicity against human OVCAR8 cells; method in brief: as §2
COLO 205 = experiment: Cytotoxicity against human COLO205 cells; method in brief: as §2
LOX IMVI = experiment: Cytotoxicity against human LOXIMVI cells; method in brief: as §2
NCI-H226 = experiment: Cytotoxicity against human NCI-H226 cells; method in brief: as §2
DU-145 = experiment: Cytotoxicity against human DU145 cells; method in brief: as §2
MDA-MB-468 = experiment: Cytotoxicity against human MDA-MB-468 cells; method in brief: as §2
MDA-MB-231 = experiment: Cytotoxicity against human MDA-MB-231 cells; method in brief: as §2
SF-295 = experiment: Cytotoxicity against human SF295 cells; method in brief: as §2
CCRF-CEM = experiment: Cytotoxicity against human CCRF-CEM cells
SF-268 = experiment: Cytotoxicity against human SF268 cells; method in brief: as §2
CAKI-1 = experiment: Cytotoxicity against human Caki1 cells; method in brief: as §2
KM12 = experiment: Cytotoxicity against human KM12 cells; method in brief: as §2
SK-MEL-2 = experiment: Cytotoxicity against human SK-MEL-2 cells; method in brief: as §2
RXF 393 = experiment: Cytotoxicity against human RXF393 cells; method in brief: as §2
HOP-62 = experiment: Cytotoxicity against human HOP62 cells; method in brief: as §2
NCI-H23 = experiment: Cytotoxicity against human NCI-H23 cells; method in brief: as §2
K562 = experiment: Cytotoxicity against human K562 cells; method in brief: as §2
SK-OV-3 = experiment: Cytotoxicity against human SKOV3 cells; method in brief: as §2
NCI-H460 = experiment: Cytotoxicity against human NCI-H460 cells; method in brief: as §2
[4] = Cytotoxicity against human NCI-ADR-RES cells; method in brief: as §2
T47D = experiment: Cytotoxicity against human T47D cells; method in brief: as §1
[5] = Cytotoxicity against human UACC62 cells; method in brief: as §1
[6] = Cytotoxicity against human OVCAR4 cells; method in brief: as §2
HL-60(TB) = experiment: Cytotoxicity against human HL-60(TB) cells
Method in brief: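 Tested within the NCI 60-cell-line screen, with GI50 as the read-out. Values are the average of two independent experiments. The lowest concentration tested was 10 nM.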

[7] = Cytotoxicity against human HCT15 cells; method in brief: as §2
MDA-MB-435 = experiment: Cytotoxicity against human MDA-MB-435 cells; method in brief: as §2
SF-539 = experiment: Cytotoxicity against human SF539 cells; method in brief: as §2
MCF7 = experiment: Cytotoxicity against human MCF7 cells; method in brief: as §2
[8] = read-out: pLC50 (the source's name) (converted)

Structure (SMILES): COc1cc(/C=C/c2cc(OC)c3cc[nH]c3c2)cc2c1O[C@]1(C)CC[C@@H](O)C(C)(C)[C@H]1C2
- GI50 ([1]; UACC-257): 295 nM
- TGI ([1]; UACC-257, read-out: pTGI (converted)): 759 nM
- GI50 (BT-549): 229 nM
- CC50 (BT-549; [8]): > 100000 nM
- TGI (BT-549; read-out: pTGI (converted)): 3090 nM
- GI50 (SK-MEL-5): 178 nM
- CC50 (SK-MEL-5; [8]): 708 nM
- TGI (SK-MEL-5; read-out: pTGI (converted)): 355 nM
- GI50 (HCC 2998): 2240 nM
- CC50 (HCC 2998; [8]): 49000 nM
- TGI (HCC 2998; read-out: pTGI (converted)): 11200 nM
- GI50 (IGROV-1): 977 nM
- CC50 (IGROV-1; [8]): > 100000 nM
- TGI (IGROV-1; read-out: pTGI (converted)): 13500 nM
- GI50 (HT-29): 288 nM
- CC50 (HT-29; [8]): > 100000 nM
- TGI (HT-29; read-out: pTGI (converted)): 1780 nM
- GI50 (SNB-75): 93.3 nM
- TGI (SNB-75; read-out: pTGI (converted)): 468 nM
- GI50 (SR): 302 nM
- CC50 (SR; [8]): > 100000 nM
- TGI (SR; read-out: pTGI (converted)): 5620 nM
- GI50 (TK-10): 1550 nM
- LC50 (TK-10): > 100000 nM
- TGI (TK-10; read-out: pTGI (converted)): 11000 nM
- GI50 (PC-3): 191 nM
- LC50 (PC-3): > 100000 nM
- TGI (PC-3; read-out: pTGI (converted)): 1780 nM
- GI50 ([2]; OVCAR-3): 1200 nM
- CC50 ([2]; OVCAR-3, read-out: pLC50 (the source's name) (converted)): 10000 nM
- TGI ([2]; OVCAR-3, read-out: pTGI (converted)): 3160 nM
- GI50 (M14): 174 nM
- CC50 (M14; [8]): 741 nM
- TGI (M14; read-out: pTGI (converted)): 355 nM
- GI50 (MOLT-4): 91.2 nM
- CC50 (MOLT-4; [8]): > 100000 nM
- TGI (MOLT-4; read-out: pTGI (converted)): 490 nM
- GI50 (786-0): 72.4 nM
- LC50 (concentration killing 50% of cells) (786-0): 3020 nM
- TGI (786-0; read-out: pTGI (converted)): 468 nM
- GI50 (HCT-116): 537 nM
- CC50 (HCT-116; [8]): 6030 nM
- TGI (HCT-116; read-out: pTGI (converted)): 2040 nM
- GI50 ([3]; OVCAR-8): 3630 nM
- CC50 ([3]; OVCAR-8, read-out: pLC50 (the source's name) (converted)): > 100000 nM
- TGI ([3]; OVCAR-8, read-out: pTGI (converted)): 25100 nM
- GI50 (COLO 205): 219 nM
- CC50 (COLO 205; [8]): 891 nM
- TGI (COLO 205; read-out: pTGI (converted)): 447 nM
- GI50 (LOX IMVI): 389 nM
- CC50 (LOX IMVI; [8]): 4470 nM
- TGI (LOX IMVI; read-out: pTGI (converted)): 1480 nM
- GI50 (NCI-H226): 1740 nM
- CC50 (NCI-H226; [8]): 58900 nM
- TGI (NCI-H226; read-out: pTGI (converted)): 7080 nM
- GI50 (DU-145): 1070 nM
- LC50 (50% lethal concentration) (DU-145): > 100000 nM
- TGI (DU-145; read-out: pTGI (converted)): 4370 nM
- GI50 (MDA-MB-468): 631 nM
- LC50 (MDA-MB-468): > 100000 nM
- TGI (MDA-MB-468; read-out: pTGI (converted)): 4470 nM
- GI50 (MDA-MB-231): 851 nM
- LC50 (MDA-MB-231): > 100000 nM
- TGI (MDA-MB-231; read-out: pTGI (converted)): 4570 nM
- GI50 (SF-295; read-out: GI50): 55 nM
- GI50 (SF-295; read-out: pGI50 (converted)): 55 nM
- CC50 (SF-295; [8]): 794 nM
- TGI (SF-295; read-out: pTGI (converted)): 224 nM
- GI50 (CCRF-CEM): 151 nM
- CC50 (CCRF-CEM; [8]): > 100000 nM
- GI50 (SF-268): 282 nM
- CC50 (SF-268; [8]): 10000 nM
- TGI (SF-268; read-out: pTGI (converted)): 10200 nM
- GI50 (CAKI-1): 79.4 nM
- LC50 (CAKI-1): 851 nM
- TGI (CAKI-1; read-out: pTGI (converted)): 269 nM
- GI50 (KM12): 191 nM
- CC50 (KM12; [8]): 3630 nM
- TGI (KM12; read-out: pTGI (converted)): 468 nM
- GI50 (SK-MEL-2): 309 nM
- CC50 (SK-MEL-2; [8]): > 100000 nM
- TGI (SK-MEL-2; read-out: pTGI (converted)): 1740 nM
- GI50 (RXF 393): 24 nM
- LC50 (RXF 393): 316 nM
- TGI (RXF 393; read-out: pTGI (converted)): 60.3 nM
- GI50 (HOP-62): 501 nM
- CC50 (HOP-62; [8]): 9550 nM
- TGI (HOP-62; read-out: pTGI (converted)): 2400 nM
- GI50 (NCI-H23): 692 nM
- CC50 (NCI-H23; [8]): > 100000 nM
- TGI (NCI-H23; read-out: pTGI (converted)): 3390 nM
- GI50 (K562): 324 nM
- CC50 (K562; [8]): > 100000 nM
- TGI (K562; read-out: pTGI (converted)): 1380 nM
- GI50 (SK-OV-3): 339 nM
- TGI (SK-OV-3; read-out: pTGI (converted)): 1290 nM
- GI50 (NCI-H460): 380 nM
- CC50 (NCI-H460; [8]): 37200 nM
- TGI (NCI-H460; read-out: pTGI (converted)): 2290 nM
- GI50 [4]: 2090 nM
- CC50 [4, 8]: > 100000 nM
- TGI ([4]; read-out: pTGI (converted)): 20000 nM
- GI50 (T47D): 2820 nM
- CC50 (T47D; [8]): > 100000 nM
- TGI (T47D; read-out: pTGI (converted)): 50100 nM
- GI50 ([5]; UACC-62): 162 nM
- CC50 ([5]; UACC-62, read-out: pLC50 (the source's name) (converted)): 955 nM
- TGI ([5]; UACC-62, read-out: pTGI (converted)): 398 nM
- GI50 ([6]; OVCAR-4): 871 nM
- CC50 ([6]; OVCAR-4, read-out: pLC50 (the source's name) (converted)): > 100000 nM
- TGI ([6]; OVCAR-4, read-out: pTGI (converted)): 26900 nM
- GI50 (HL-60(TB)): 138 nM
- CC50 (HL-60(TB); [8]): > 100000 nM
- TGI (HL-60(TB); read-out: pTGI (converted)): 1320 nM
- GI50 ([7]; HCT-15): 398 nM
- CC50 ([7]; HCT-15, read-out: pLC50 (the source's name) (converted)): > 100000 nM
- TGI ([7]; HCT-15, read-out: pTGI (converted)): 7940 nM
- GI50 (MDA-MB-435): 355 nM
- CC50 (MDA-MB-435; [8]): > 100000 nM
- TGI (MDA-MB-435; read-out: pTGI (converted)): 2570 nM
- GI50 (SF-539): 141 nM
- CC50 (SF-539; [8]): 3090 nM
- TGI (SF-539; read-out: pTGI (converted)): 468 nM
- GI50 (MCF7): 389 nM
- LC50 (MCF7): > 100000 nM
- TGI (MCF7; read-out: pTGI (converted)): 2000 nM

Source: ChEMBL document CHEMBL3232844, “Synthesis and structure activity relationships of schweinfurthin indoles” (2014)
